Measured values published in PubChem BioAssay.
Active and inactive are the calls of the source.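 The calls were made as follows, unless noted: active = potentiation averaged over duplicate wells exceeding buffer-only control mean by more than 3 SD; inactive = the rest.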

How the values were obtained:
[1] = thallium flux activation in parental CHO cells, counter-screen for KCNQ1 potentiator project (AID 493006;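 active = duplicate-averaged activation above buffer control mean plus 5 SD of those controls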;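 as to activation: fluorescence ratio of max minus min over baseline after K+ and Tl+ depolarization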); conditions: parental CHO-K1 cells, FluxOR thallium flux, at 10 µM; stronger effect = higher value
Outline: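 Material: untransfected host CHO-K1 cells with FluxOR thallium dye. Timing: overnight 37 °C plating, 90 min RT dye, 20 min compound. Detection: kinetic FluxOR fluorescence, 10 s baseline, 110 s after stimulus. Read-out basis: max-minus-min fluorescence over baseline, percent of buffer-to-R-L3 span. Replicates: duplicate wells per compound, percent values averaged.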

[2] = molecular target: Potassium voltage-gated channel subfamily KQT member 1 (Homo sapiens) (UniProt P51787); assay: KCNQ1 potassium channel potentiators, confirmation, FluxOR thallium flux, CHO cells, duplicates (AID 493007); conditions: KCNQ1 cell line, FluxOR thallium flux fluorescence, at 10 µM; stronger effect = higher value, % of reference activator effect, buffer zero;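 as to outcome: cells depolarized by a potassium plus thallium sulfate stimulus after compound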
Chain of Potassium voltage-gated channel subfamily KQT member 1 (Homo sapiens) (P51787 whole entry, looked up): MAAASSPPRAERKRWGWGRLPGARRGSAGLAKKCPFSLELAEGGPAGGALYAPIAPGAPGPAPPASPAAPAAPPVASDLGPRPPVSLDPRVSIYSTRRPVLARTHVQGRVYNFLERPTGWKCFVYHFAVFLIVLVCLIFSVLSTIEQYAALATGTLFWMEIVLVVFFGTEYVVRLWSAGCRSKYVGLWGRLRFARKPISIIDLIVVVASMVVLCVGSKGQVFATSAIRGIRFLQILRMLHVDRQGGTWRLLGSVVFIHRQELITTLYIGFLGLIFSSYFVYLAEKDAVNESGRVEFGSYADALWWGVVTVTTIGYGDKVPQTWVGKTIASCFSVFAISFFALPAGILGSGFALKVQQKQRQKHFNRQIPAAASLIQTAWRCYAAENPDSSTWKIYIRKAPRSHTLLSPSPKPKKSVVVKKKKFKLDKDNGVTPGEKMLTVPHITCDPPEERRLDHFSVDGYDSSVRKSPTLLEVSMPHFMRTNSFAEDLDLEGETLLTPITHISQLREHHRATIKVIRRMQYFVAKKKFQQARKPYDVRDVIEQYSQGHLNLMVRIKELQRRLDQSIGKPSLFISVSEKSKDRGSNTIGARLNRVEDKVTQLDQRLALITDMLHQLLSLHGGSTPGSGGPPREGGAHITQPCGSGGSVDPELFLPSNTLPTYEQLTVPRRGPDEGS
Outline: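 Test system – KCNQ1-expressing CHO cell line · Incubation – FluxOR dye loading 90 min, compound exposure 20 min, room temperature · Detection – FluxOR Tl+ flux fluorescence, 10 s baseline plus 110 s recording · Controls – buffer-only wells as 0% and R-L3 activator as 100%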

[3] = molecular target: Potassium voltage-gated channel subfamily KQT member 2 (Rattus norvegicus) (UniProt O88943); assay: rat KCNQ2 channel potentiation, selectivity assay for KCNQ1 potentiator project, KCNQ2-CHO-K1 cells (AID 493009;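 active = mean duplicate potentiation above the buffer control mean plus 5 SD of buffer wells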;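 also: assay conditions were tuned for KCNQ1 rather than KCNQ2 modulators; signal is max minus min fluorescence divided by baseline after thallium stimulus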); conditions: FluxOR thallium flux fluorescence, at 10 µM; stronger effect = higher value, scaled: buffer 0, activator control 100
Chain of Potassium voltage-gated channel subfamily KQT member 2 (Rattus norvegicus) (O88943 whole entry, looked up): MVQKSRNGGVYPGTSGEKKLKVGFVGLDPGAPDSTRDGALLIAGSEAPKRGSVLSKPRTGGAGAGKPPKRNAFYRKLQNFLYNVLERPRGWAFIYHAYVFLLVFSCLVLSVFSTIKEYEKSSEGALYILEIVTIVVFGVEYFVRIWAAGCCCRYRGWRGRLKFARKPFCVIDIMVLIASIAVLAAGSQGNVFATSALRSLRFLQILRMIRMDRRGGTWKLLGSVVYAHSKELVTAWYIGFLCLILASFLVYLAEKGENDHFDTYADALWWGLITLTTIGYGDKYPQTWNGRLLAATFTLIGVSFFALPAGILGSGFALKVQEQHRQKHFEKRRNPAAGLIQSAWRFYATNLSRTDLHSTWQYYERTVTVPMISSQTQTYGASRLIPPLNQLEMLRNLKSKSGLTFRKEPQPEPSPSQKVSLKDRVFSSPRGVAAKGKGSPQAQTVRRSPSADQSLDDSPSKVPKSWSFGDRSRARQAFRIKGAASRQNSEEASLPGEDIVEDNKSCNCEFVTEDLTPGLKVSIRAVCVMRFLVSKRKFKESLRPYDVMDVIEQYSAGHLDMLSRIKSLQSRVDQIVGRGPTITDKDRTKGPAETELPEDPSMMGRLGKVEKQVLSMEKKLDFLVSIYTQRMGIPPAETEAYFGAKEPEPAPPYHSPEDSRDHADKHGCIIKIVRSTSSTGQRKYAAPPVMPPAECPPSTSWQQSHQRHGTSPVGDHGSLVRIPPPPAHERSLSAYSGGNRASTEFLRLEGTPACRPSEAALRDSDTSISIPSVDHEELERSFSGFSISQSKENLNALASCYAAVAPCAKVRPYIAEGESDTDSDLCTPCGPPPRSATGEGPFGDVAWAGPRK

[4] = molecular target: Potassium voltage-gated channel subfamily KQT member 1 (Homo sapiens) (UniProt P51787); assay: KCNQ1 channel current potentiators, confirmation, orthogonal assay for KCNQ1 potentiator project, IonWorks patch clamp, KCNQ1-CHO cells (AID 493184;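 active = current rise at least 3 SD above the untreated control mean in each of two repeat wells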;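 as to current potentiation: percent change of the same well's current before compound addition so 0% = no change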); conditions: automated patch clamp current, at 10 µM; stronger effect = higher value
Outline: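 Read-out: Percent current increase versus pre-compound level | Assay system: CHO cells carrying KCNQ1 | Measured by: Automated perforated-patch electrophysiology | Medium: External bath solution at pH 7.4 | Dosing: One dose, 10 µM final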

Compound | outcome [1] | potentiation [2] | potentiation [3] | outcome [4] | outcome [2] | outcome [3] | activation [1] | current potentiation [4]
CC(C)CC(=O)NC(=S)Nc1nc(-c2cccc3ccccc23)cs1 | inactive | 60% (active) | 156% (active) | inactive | – | – | – | –
O=S(=O)(CC(CN1CCCC1)N1CCCC1)c1ccc2ccccc2c1 (stereo not given) | inactive | – | – | inactive | inactive | inactive | – | –
CCOc1ccc2[nH]c(=O)c(CN(CCN3CCCC3)C(=S)Nc3ccccc3OCC)cc2c1 | – | – | 164% (active) | inactive | inactive | – | 137% (active) | –
CCOc1ccccc1NC(=S)NC(=O)c1ccco1 | – | 35% (active) | 184% (active) | inactive | – | – | 172% (active) | –
O=C(NC(=S)Nc1ccc2c(c1)OCCO2)c1ccco1 | – | 108% (active) | 260% (active) | inactive | – | – | 206% (active) | –
O=C(NC1CC1)C1=NOC(CNc2ncc(C(F)(F)F)cc2Cl)C1 (stereo not given) | inactive | – | – | inactive | inactive | inactive | – | –
C/C(=C/CCC(C)[C@H]1CC[C@@]2(C)C3=C(CC[C@]12C)[C@@]1(C)CCC(=O)C(C)(C)[C@@H]1CC3)C(=O)O (stereo not given in full) | – | 298% (active) | 680% (active) | inactive | – | – | 829% (active) | –
COc1cc(C2NC(=O)NC(O)(C(F)(F)F)C2C(C)=O)cc(OC)c1OC (stereo not given) | inactive | – | – | inactive | inactive | inactive | – | –
CN(C)CCCN1c2ccccc2Sc2ccc(Cl)cc21 | inactive | – | – | inactive | inactive | inactive | – | –
O=c1cc(N2CCc3ccccc32)[nH]c(=O)n1Cc1ccc(F)cc1 | inactive | – | – | inactive | inactive | inactive | – | –
Cc1cc(S(=O)(=O)N2CCOCC2)ccc1OCC(=O)Nc1ccc(Br)cc1F | inactive | – | – | inactive | inactive | inactive | – | –
COc1ccc(C(=O)NC(=S)N2CCC(C)CC2)cc1Br | – | 90% (active) | 290% (active) | inactive | – | – | 185% (active) | –
Cc1cc(C)cc(C(=O)OCC(=O)NCC(F)(F)F)c1 | inactive | – | – | inactive | inactive | inactive | – | –
O=C(CC1(O)C(=O)N(C/C=C/c2ccccc2)c2ccccc21)c1ccccn1 (stereo not given) | inactive | – | – | inactive | inactive | inactive | – | –
COc1ccc2nc(N3C(=O)/C(=C/c4ccccc4)NC3=S)sc2c1 | – | 204% (active) | 486% (active) | inactive | – | – | 380% (active) | –
CCNC(=S)Nc1scc(-c2ccccc2)c1C(=O)OCC | – | 44% (active) | 214% (active) | inactive | – | – | 254% (active) | –
ON/C=N/C(=S)Nc1ncc(C(F)(F)F)cc1Cl | – | 69% (active) | 218% (active) | inactive | – | – | 264% (active) | –
CCOc1ccccc1NC(=O)CCC(=O)Nc1ccccc1OCC | inactive | – | – | inactive | inactive | inactive | – | –
O=C(CCc1ccccc1)Nc1nccs1 | inactive | – | – | inactive | inactive | inactive | – | –
CCCCOC(=O)c1ccc(NC(=S)NC(=O)c2c(Cl)cnn2CC)cc1 | – | 196% (active) | 298% (active) | inactive | – | – | 208% (active) | –

Compound | outcome [1] | potentiation [2] | potentiation [3] | outcome [4] | outcome [2] | outcome [3] | activation [1] | current potentiation [4]
CCOC(=O)c1cccc(NC(=O)CCc2ccccc2)c1 | inactive | – | – | inactive | inactive | inactive | – | –
Cc1ccc(C)c(S(=O)(=O)NCC(=O)N2CCCC2)c1 | inactive | – | – | inactive | inactive | inactive | – | –
CC12CCC(C/C1=N\N=C1\NC(=O)/C(=C\c3ccc(Cl)cc3)S1)C2(C)C (stereo not given) | – | 74.5% (active) | 204% (active) | inactive | – | – | 175% (active) | –
CCOC(=O)CC1=NS(=O)(=O)c2ccccc2N1 | inactive | – | – | inactive | inactive | inactive | – | –
N#CCn1c(CCl)nc2ccccc2c1=O | inactive | – | – | inactive | inactive | inactive | – | –
C=CCn1c(=S)[nH]c2nc3c(cc2c1=O)CCCC3 | inactive | 34% (active) | 152% (active) | inactive | – | – | – | –
CCCSc1nnc(-c2cnn(-c3ccccc3)c2-n2cccc2)n1C | inactive | – | – | inactive | inactive | inactive | – | –
CC(CCc1ccccc1)NC(=O)c1ccccc1C(=O)O (stereo not given) | inactive | – | – | inactive | inactive | inactive | – | –
COc1cc(-c2nnc(COC(=O)c3cccn3C)o2)cc(OC)c1OC | inactive | – | – | inactive | inactive | inactive | – | –
COC(=O)C1=C(C)NC(C)=C(C(=O)OC)C1c1ccccc1[N+](=O)[O-] | inactive | – | – | inactive | inactive | inactive | – | –
N#Cc1ccccc1NS(=O)(=O)c1cc2c3c(c1)CCC(=O)N3CCC2 | inactive | – | – | inactive | inactive | inactive | – | –
CC(C)Cc1c2c([nH]c(=S)c1C#N)CCCC2 | inactive | – | 143% (active) | inactive | inactive | – | – | –
O=C(Nc1nnc(-c2ccc3c(c2)CCCC3)o1)c1c(F)cccc1F | – | 25% (active) | 182% (active) | – | – | – | 148% (active) | 20.7% (active)
Cc1ccc(C(C)C)c(OCc2n[nH]c(=S)o2)c1 | – | 27% (active) | 160% (active) | inactive | – | – | 154% (active) | –
COc1ccc(C)cc1N=Nc1ccc(O)c2ncccc12 | inactive | – | – | inactive | inactive | inactive | – | –
O=c1[nH]cc(S(=O)(=O)c2ccccc2)[nH]1 | inactive | – | – | inactive | inactive | inactive | – | –
CCOC(=O)c1c(C)[nH]c(=S)c(C#N)c1-c1ccc(Cl)cc1 | – | 34.5% (active) | 170% (active) | inactive | – | – | 150% (active) | –
O=c1c(O)c(-c2ccc3c(c2)OCO3)oc2ccccc12 | inactive | 41.5% (active) | 162% (active) | inactive | – | – | – | –
COc1ccc(OCC(=O)NNC(=O)c2cccs2)cc1 | – | 47.5% (active) | 168% (active) | inactive | – | – | 146% (active) | –
CCc1ccc2nc(NC(=O)c3cc(C)on3)sc2c1 | – | 55% (active) | 151% (active) | inactive | – | – | 157% (active) | –

Compound | outcome [1] | potentiation [2] | potentiation [3] | outcome [4] | outcome [2] | outcome [3] | activation [1] | current potentiation [4]
O=C(NC(=S)Nc1ccccc1N1CCCC1)c1ccc([N+](=O)[O-])cc1 | – | 100% (active) | 218% (active) | inactive | – | – | 161% (active) | –
CC1CCN(C(=S)NC(=O)c2cccc([N+](=O)[O-])c2)CC1 | – | 41.5% (active) | 189% (active) | inactive | – | – | 207% (active) | –
O=C1CN(c2nc(-c3cccs3)nc3sc4c(c23)CCCC4)CCN1 | – | 415% (active) | 492% (active) | inactive | – | – | 259% (active) | –
CCOc1ccc(-n2cc(-c3ccccc3)c3c(=S)nc[nH]c32)cc1 | – | 192% (active) | 389% (active) | inactive | – | – | 337% (active) | –
Cc1ccccc1C(=O)NC1CC(C)(C)NC(C)(C)C1 | inactive | – | – | inactive | inactive | inactive | – | –
COc1ccc(Cc2nnc(NC(=O)C3CC(=O)N(c4ccccc4)C3)s2)cc1OC (stereo not given) | inactive | – | – | inactive | inactive | inactive | – | –
Cc1ccc(C(=O)NCCC(=O)NCc2cc(=O)n(C)c(=O)n2C)cc1 | inactive | – | – | inactive | inactive | inactive | – | –
O=[N+]([O-])c1cc(C(F)(F)F)ccc1Oc1cccnc1[N+](=O)[O-] | inactive | – | – | inactive | inactive | inactive | – | –
COc1cccc(C=O)c1OCCCOc1cccc2cccnc12 | inactive | – | – | inactive | inactive | inactive | – | –
COC(=O)COc1ccc(-c2ccccc2)cc1C=O | – | 34.5% (active) | 216% (active) | inactive | – | – | 179% (active) | –
COc1ccc(N2CCN(C(=O)COC(=O)/C=C/c3ccc(OC(F)F)cc3)CC2)cc1 | – | 64.5% (active) | 228% (active) | inactive | – | – | 178% (active) | –
CCC1Oc2ccc(C)cc2N(CC(=O)N(Cc2ccc(C)o2)C2CC(C)(C)NC(C)(C)C2)C1=O (stereo not given) | – | 63.5% (active) | 166% (active) | inactive | – | – | 152% (active) | –
Cc1ccc(C(C#N)c2ccc3c(C(F)(F)F)cc(C(F)(F)F)nc3n2)cc1 (stereo not given) | – | 114% (active) | 222% (active) | inactive | – | – | 150% (active) | –
O=C1C(C2=C(O)c3ccccc3C2=O)=Nc2ccccc21 | – | 61% (active) | 238% (active) | inactive | – | – | 225% (active) | –
Cc1cccc(S(=O)(=O)Nc2cccc3c2C(=O)c2ccccc2-3)c1 | inactive | 43.5% (active) | 152% (active) | inactive | – | – | – | –
COc1ccc(C(=O)NNC(=O)C(=O)NC2CCCCC2)cc1 | inactive | 22% (active) | 168% (active) | inactive | – | – | – | –
CN1CCN(C=Nc2nc3ccccc3nc2N2CCCC2)CC1 | inactive | – | – | inactive | inactive | inactive | – | –
Cc1ccc2nc(C)cc(N/N=C/c3cccnc3)c2c1 | inactive | – | – | inactive | inactive | inactive | – | –
COc1ccc(-c2cc(C(=O)Nc3c(Cl)cc(Cl)cc3Cl)c3ccccc3n2)cc1OC | inactive | – | – | inactive | inactive | inactive | – | –
COc1ccc(C)cc1-n1c(C)cc(C=O)c1C | inactive | 44% (active) | 153% (active) | inactive | – | – | – | –
